Results on 2 substances are retold here after article PMC3838204 (Journal of the American Chemical Society, 2013).

The data set is described as follows: Hydrolysis of peptide-thioester. It counts as physicochemical. In outline:
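The Asp peptide-thioester (~2 mM) was incubated with Cys-peptide (~2.4 mM) in helium-purged buffer: 6 M Gu·HCl, 200 mM Na2HPO4, 10 mM TCEP·HCl, 20 mM MPAA, pH 7.0, RT, 18–24 h. Monitoring was by LC-MS and RP-HPLC (210 nm). Control omitted Cys-peptide and MPAA, at pH 6.8 for 19 h. The thioester was also examined after HF deprotection/cleavage.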

On to LYRAD-^αCOSR`, for which the “hydrolysis of the peptide-thioester after HF deprotection and cleavage” value (after HF deprotection and cleavage) is listed as “no hydrolysis”. For the same substance, the “hydrolyzed product formed from the peptide-thioester” value (control in absence of the Cys-peptide and without added MPAA, 19 h, pH 6.8) is given as “about 30%”. For the same substance, the “hydrolysis of the peptide-thioester during the ligation reaction” value (ligation conditions: 6 M guanidine hydrochloride, 200 mM Na2HPO4, 10 mM TCEP, 20 mM MPAA, pH 7.0, RT, 18–24 hours, LC-MS) was “nor was significant hydrolysis”.

As to LYRAX-^αCOSR` [−Glu-α-thioester], under “control in absence of the Cys-peptide and without added MPAA”, the “hydrolysis of the thioester, control” value is “no significant hydrolysis”.
